In the library only some 4.8% were active in any assay of this set; here they are far more common.
PAFAH1B3 FP inh = PAFAH1B3 enzyme inhibitors, primary screen, biochemical, fluorescence polarization, human; 340,000 compounds, 0.28% hits; inhibition, % at 3.39 µM; recombinant PAFAH1B3, FP-rhodamine probe; AID 492972, 2010; Platelet-activating factor acetylhydrolase IB subunit alpha1 (Homo sapiens), Q15102;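 active means inhibition above the screen-wide average of all tested compounds plus 3 SD, cut at about 25% in these data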;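 further: 0% = enzyme with DMSO only and 100% = wells lacking PAFAH1B3 protein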
PAFAH2 FP inh = PAFAH2 enzyme inhibitors, primary screen, biochemical, fluorescence polarization, human | Platelet-activating factor acetylhydrolase 2, cytoplasmic (Homo sapiens), Q99487 | recombinant PAFAH2, FP-rhodamine activity probe | inhibition, % at 3.39 µM | 340,000 compounds, 0.99% hits;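 active means inhibition above the mean over all tested compounds plus 3 SD, cut at about 30% in these data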;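 further: inhibitors block probe labeling of enzyme so polarization drops; 0% = enzyme with DMSO and 100% = wells lacking PAFAH2 protein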
GRIN3A LBD mod = binders of NR3A ligand-binding domain, primary screen, biophysical, differential scanning fluorimetry, uHTS. Glutamate receptor ionotropic, NMDA 3A (GRIN3A) ligand-binding domain. NR3A LBD differential scanning fluorimetry, Tm shift; 0% = protein alone, 100% = glycine-bound protein. Tm shift relative to glycine control, % at 25 µM. 340,000 compounds, 2.5% hits. AID 1259313, 2017;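 active means melting temperature shift of at least 10% of the positive control shift, at one fixed dose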
pPAFAH inh = pPAFAH enzyme inhibitors, primary screen, biochemical, fluorescence polarization, human; Platelet-activating factor acetylhydrolase (Homo sapiens), Q13093; recombinant pPAFAH, FP-rhodamine probe fluorescence polarization; inhibition, % at 3.39 µM; 330,000 compounds, 1.5% hits; AID 463082, 2010;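 active means inhibition above the mean inhibition across the screen plus 3 SD, cut at about 25% in these data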;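 further: inhibitors block binding of the rhodamine activity-based probe so polarization drops; 0% = enzyme with DMSO and 100% = wells lacking pPAFAH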
PAFAH1B2 FP inh = PAFAH1B2 enzyme inhibitors, primary screen, biochemical, fluorescence polarization, human; Platelet-activating factor acetylhydrolase IB subunit alpha2 (Homo sapiens), P68402; recombinant PAFAH1B2, FP-rhodamine activity probe; 340,000 compounds, 1.2% hits; inhibition, % at 3.39 µM; AID 492953, 2010;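 active means inhibition above the mean of all tested compounds plus 3 SD, cut at about 24% in these data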;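 further: 0% = enzyme with DMSO and 100% = wells lacking PAFAH1B2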
Target sequence (P68402 whole entry, looked up): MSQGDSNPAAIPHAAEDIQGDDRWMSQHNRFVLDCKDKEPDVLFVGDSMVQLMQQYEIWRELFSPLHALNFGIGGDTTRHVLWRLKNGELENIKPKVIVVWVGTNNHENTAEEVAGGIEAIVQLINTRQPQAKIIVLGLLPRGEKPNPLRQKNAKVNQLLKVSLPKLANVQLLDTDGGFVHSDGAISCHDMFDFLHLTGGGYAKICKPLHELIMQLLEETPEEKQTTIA
UCH37 inh = inhibitors of human UCH37 deubiquitinase, primary screen, biochemical, Ub-AMC cleavage, fluorescence. 330,000 compounds, 0.33% hits. Ubiquitin carboxyl-terminal hydrolase isozyme L5 (Homo sapiens), Q9Y5K5. purified proteasome/UCH37. inhibition, % (concentration not given with the values);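 active means mean inhibition over replicate wells above about 20%, limit read from the data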;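 further: 0% = compound-free wells with enzyme and 100% = wells lacking proteasome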
Target sequence (Q9Y5K5 whole entry, looked up): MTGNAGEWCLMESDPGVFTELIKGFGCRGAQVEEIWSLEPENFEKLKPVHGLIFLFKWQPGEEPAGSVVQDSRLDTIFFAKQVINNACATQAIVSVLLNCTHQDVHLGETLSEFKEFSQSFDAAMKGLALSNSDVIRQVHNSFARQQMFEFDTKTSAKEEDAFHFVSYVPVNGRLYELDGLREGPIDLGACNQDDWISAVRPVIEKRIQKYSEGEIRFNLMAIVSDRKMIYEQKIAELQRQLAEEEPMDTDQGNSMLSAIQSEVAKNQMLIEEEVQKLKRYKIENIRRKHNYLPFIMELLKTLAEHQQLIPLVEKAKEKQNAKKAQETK
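Signal – fluorescence, ex 355 nm, em 460 nm · System – Proteasome-bound UCH37 · Input – 0.15 nM proteasome as dispensed · Timing – 30 min preincubation with enzyme, 25 min cleavage at room temperature · Read-out basis – percent inhibition of cleavage signal versus uninhibited and no-proteasome wells · Medium – Tris-HCl pH 7.4 with ATP-MgCl2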
Numbers without * were called inactive; i = inactive; · = no result given.

SMILES	PAFAH1B3 FP inh	PAFAH2 FP inh	GRIN3A LBD mod	pPAFAH inh	PAFAH1B2 FP inh	UCH37 inh
O=C(NNS(=O)(=O)c1ccc(Cl)cc1)c1cc(-c2ccccc2)nc2ccccc12	1	0	-4	9	60*	·
Cc1ccccc1-n1c(-c2ccncc2)n[nH]c1=S	-1	-6	-1	-3	0	7
O=C(CSC1=NS(=O)(=O)c2cc(F)ccc2N1)Nc1ccc(F)cc1	7	3	-2	0	2	·
C#CCOCCOCCOCCNc1nc(N2CCN(C(=O)CCCCCCCCCCNC(=O)[C@H]([C@@H](C)CC)n3cc(CCCCCN)nn3)CC2)nc(N2CCN(C(=O)CCCCCCCCCCNC(=O)[C@@H]([C@H](C)O)n3cc(C)nn3)CC2)n1	-5	1	17*	2	3	2
COc1ccc(/C=C2/SC(=O)N(CC(O)Cn3c4ccccc4c4ccccc43)C2=O)cc1 (centres undefined)	-26	-36	13*	-4	-15	4
N#C/C(=C\c1ccc(-c2ccc(Br)cc2)o1)C(=O)NCCc1c[nH]c2ccccc12	-6	-11	27*	-1	-8	6
O=C(Nc1ccc2c(c1)OCCO2)c1ccc(Cl)c(S(=O)(=O)N2CCOCC2)c1	10	-7	0	1	0	4
O=C(COc1ccccc1)Nc1cccc(-c2nc3cc4ccccc4cc3[nH]2)c1	-6	-24	26*	-37	13	i
O=C(COC(=O)C1CC(=O)N(c2ccc3c(c2)OCCO3)C1)NC1CCCc2ccccc21 (centres undefined)	7	-2	-1	8	0	22*
CCN(CC)c1ccc(C(=O)n2cnc3ccccc32)cc1	7	30	4	30*	1	·
Cc1ccc(NC(=O)COC(=O)CCC2CCCC2)cc1S(=O)(=O)N1CCOCC1	0	32*	-6	33*	4	1
O=C(O)C1=C[C@H](c2ccc(C(F)(F)F)cc2)C[C@H](OCc2ccc(CO)cc2)O1	3	6	-3	2	40*	0
CCOC(=O)Nc1ccc2c(COC(=O)CNS(=O)(=O)c3cccc(Br)c3)cc(=O)oc2c1	-13	-32	26*	-4	-5	-221
CCOC(CN=c1nc(N(C)C)ss1)OCC	2	-3	22*	·	1	·
COc1ccc(-c2nnc3ccc(SCC(=O)Nc4nc5ccc(C)cc5s4)nn23)cc1OC	-5	-12	14*	3	-1	-12
O=C(COC(=O)CCc1ccccc1)Nc1ccccc1OC(F)F	-1	16	-1	13	17	1
S=C(NCCN1CCOCC1)Nc1ccc(-c2nc3ccccc3[nH]2)cc1	4	3	15*	-7	5	3
Cc1ccccc1C=c1sc(=CC(=O)C(C)(C)C)[nH]c1=O	·	·	·	·	·	3
NC(=O)CC1Nc2cccc3cccc(c23)NC1=O (centres undefined)	8	-3	-2	22	3	7
O=C(N/N=C/c1ccsc1)c1cc(-c2cccs2)nc2ccccc12	0	-9	12*	5	0	·
Cn1nnnc1Sc1ncnc2scc(-c3ccc(Cl)cc3)c12	7	-9	0	11	2	·
O=[N+]([O-])c1cc(S(=O)(=O)Nc2cccc(C(F)(F)F)c2)ccc1-n1nnc2ccccc21	7	9	19*	23	8	2
Cc1ccc(S(=O)(=O)N2Cc3ccccc3CC2C(=O)Nc2ccc3c(c2)OCO3)cc1 (centres undefined)	-3	0	-4	28*	-1	3
O=C(c1ccc(Oc2cc(Cl)cc(Cl)c2)o1)N1CCCCC1	4	12	2	32*	4	8
O=C(CNC(=O)c1cccc(Br)c1)NN=Cc1cccs1	·	·	·	·	·	2
SMILES	PAFAH1B3 FP inh	PAFAH2 FP inh	GRIN3A LBD mod	pPAFAH inh	PAFAH1B2 FP inh	UCH37 inh
CCOC(=O)N1CCC(N2CCN(S(=O)(=O)c3ccc(Cl)cc3)CC2)CC1	0	5	-4	0	29*	1
Cc1cc(-c2csc(NC(=O)c3ccc(=O)[nH]c3)n2)c(C)n1Cc1ccccc1	9	-14	-2	31*	7	-7
COc1ccc(-c2nn(-c3ccccc3)cc2/C=N/NS(=O)(=O)c2ccccc2)cc1	9	4	21*	15	8	·
Cc1ccc(CNC(=O)/C=C/c2ccc(S(=O)(=O)NCc3ccco3)cc2)cc1	4	-3	-5	5	12	-3
O=C(NN=Cc1cc2c(cc1Br)OCO2)C1COc2ccccc2O1 (centres undefined)	·	·	·	·	·	1
NC(=NCCc1c[nH]c2ccccc12)NC(=O)c1ccc(F)cc1	1	0	38*	0	9	5
CC(C)Cc1cc(C(=O)N2N=C(C(F)F)CC2(O)C(F)F)c2ccccc2n1 (centres undefined)	7	6	-4	-2	6	2
Fc1ccc(/C=N/NC(=S)Nc2ccc(Cl)cc2Cl)cc1	-4	-2	-1	2	3	·
O=C(NN=Cc1cccc(Cl)c1)c1n[nH]c2c1CCCC2	·	·	·	·	·	6
CCCNC(=O)C1CCN(S(=O)(=O)c2ccc3[nH]c(=O)ccc3c2)CC1	-8	-8	17*	-1	4	5
COc1ccc(/C=C/C(=O)NC(=S)Nc2ccc(Br)cn2)cc1	1	-1	25*	-1	1	0
Nc1[nH]ncc1-c1ccc(F)cc1	-8	-2	-1	30*	-1	1
CCOC(=O)NN=C(C)c1ccc(Oc2ncccn2)cc1	·	·	·	·	·	3
N#C/C(=C\c1ccc(OC(=O)c2ccc(Br)s2)cc1)c1nc2ccccc2[nH]1	-22	-22	26*	3	-4	·
COc1ccc(CN(C)C(c2ccccc2)c2nnnn2-c2ccccc2C)c(OC)c1C (centres undefined)	2	-3	15*	7	1	3
